According to ChEMBL document CHEMBL4477171, “Identification of PTP1B and α-Glucosidase Inhibitory Serrulatanes from Eremophila spp. by Combined use of Dual High-Resolution PTP1B and α-Glucosidase Inhibition Profiling and HPLC-HRMS-SPE-NMR” (J Nat Prod, 2016):
One block for each compound: values may come before it. The source made the active and inactive calls. No cut-off for these calls is given here.

What was measured:
Saccharomyces cerevisiae = experiment: Inhibition of Saccharomyces cerevisiae alpha-glucosidase type-1 pre-incubated for 10 mins before pNPG substrate addition assessed as reduction in p-nitrophenol release
Summary of the method: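 Dried residues were dissolved in 25% DMSO in 0.1 M phosphate buffer, pH 6.9, at 25 °C. α-Glucosidase was added to 0.25 U/mL final (6.25% DMSO final) and preincubated for 10 min. The reaction was started with pNPG (1.25 mM final). A405 was read every 30 s for 10 min, and inhibition was taken from the cleavage rate relative to the blank.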

[1] = target: T1, Tyrosine-protein phosphatase non-receptor type 1 (Homo sapiens) (UniProt P18031); experiment: (§1) Inhibition of recombinant human PTP1B preincubated for 10 mins followed by protein addition using pNPP substrate
T1 sequence (whole entry): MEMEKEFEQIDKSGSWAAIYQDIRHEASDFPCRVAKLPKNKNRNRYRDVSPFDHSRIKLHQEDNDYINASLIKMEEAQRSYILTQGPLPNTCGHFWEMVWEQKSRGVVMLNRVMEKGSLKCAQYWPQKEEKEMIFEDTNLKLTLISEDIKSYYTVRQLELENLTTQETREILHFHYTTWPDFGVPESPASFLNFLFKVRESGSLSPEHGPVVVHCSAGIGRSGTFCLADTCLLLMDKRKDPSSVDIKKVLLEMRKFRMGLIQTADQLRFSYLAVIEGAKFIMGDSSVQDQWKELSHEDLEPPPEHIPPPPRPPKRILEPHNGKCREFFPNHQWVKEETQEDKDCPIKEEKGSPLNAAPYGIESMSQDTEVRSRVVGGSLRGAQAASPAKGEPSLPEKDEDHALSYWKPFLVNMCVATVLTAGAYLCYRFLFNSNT
Summary of the method: (§2)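 Compounds were dissolved in MeOH as dilution series, dispensed in triplicate and dried. Residues were taken up in DMSO in 50 mM Tris/50 mM bis-Tris buffer with 100 mM NaCl, pH 7.0, at 25 °C. Final conditions were 10% DMSO, 1 mM EDTA, 0.5 mM pNPP and 2 mM DTT. After a 10 min preincubation, recombinant human PTP1B (0.05 μg/well) was added to start the reaction. A405 was read every 30 s for 10 min. Inhibition was calculated from the rate slope against the blank, and IC50 from dose–response curves.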

[2] = target: T2, Tyrosine-protein phosphatase non-receptor type 1 (Homo sapiens, UniProt P18031); experiment: Inhibition of GST-tagged human PTP1B expressed in Escherichia coli using pNPP substrate assessed as reduction in p-nitrophenol release; summary of the method: as §2
T2 sequence (P18031 whole entry): T1 sequence (whole entry)

[3] = target: T2, Tyrosine-protein phosphatase non-receptor type 1; experiment: as §1; summary of the method: as §2

SMILES: COc1cc(O)c2c3c1-c1ccc(O)cc1[C@@H]1Oc4ccccc4[C@@H](CC2=O)[C@@H]31
IC50 [2]: 3.5 to 7.6 µM

SMILES: O=C1c2c(O)cc(O)c3c2[C@@H]2[C@@H](c4ccccc4O[C@H]2c2cccc(O)c2-3)[C@H]1O [OHIOENSIN G]
IC50 [2]: 3.5 to 7.6 µM

SMILES: COc1cc(O)c2c(c1)O[C@H](c1ccc(O)cc1)CC2=O
inhibition (Saccharomyces cerevisiae): Active

SMILES: C=C(CCC=C(C)C)[C@H]1CC[C@]2(C)CCCC(=C)[C@H]2C1 [LOBOPHYTUMIN C]
IC50 [2]: 7.8 µM

SMILES: COc1cc(/C=C/C(=O)OC[C@H](C)CCC[C@H](C)[C@@H]2CC[C@@H](C)c3c2cc(C(=O)O)c(O)c3O)ccc1O
inhibition [1]: Active

SMILES: CC(C)CC(=O)OC[C@H](C)CCC[C@H](C)[C@@H]1CC[C@@H](C)c2c1cc(C(=O)O)c(O)c2O
IC50 [3]: 3.44 µM

SMILES: CC1=CCC[C@H]2[C@@H](C)[C@@](C)(CC3=C(O)C(=O)C=C(CCCS(=O)(=O)O)C3=O)CC[C@]12C
IC50 [2]: 1.5 µM

SMILES: OC[C@H]1O[C@@H](O[C@@H]2c3ccccc3[C@H](O)C[C@H]2O)[C@H](O)[C@@H](O)[C@@H]1O
IC50 [2]: 5.5 µM

SMILES: C[C@H](CCC[C@H](C)[C@@H]1CC[C@@H](C)c2c1cc(C(=O)O)c(O)c2O)COC(=O)/C=C/c1ccc(O)c(O)c1
inhibition [1]: Active

SMILES: O=C1C[C@@H]2c3ccccc3O[C@H]3c4cc(O)ccc4-c4c(O)cc(O)c1c4[C@H]23 [OHIOENSIN A]
IC50 [2]: 3.5 to 7.6 µM

SMILES: C=C1CC[C@@H]2[C@H]1[C@H]1[C@@H](C(C)CC(=O)C=C(C)C)CC[C@]12C (stereo partly specified)
IC50 [2]: 5.9 µM

SMILES: O=C1C[C@]2(O)c3ccccc3O[C@H]3c4cc(O)ccc4-c4c(O)cc(O)c1c4[C@@H]32 [OHIOENSIN F]
IC50 [2]: 3.5 to 7.6 µM

Now from value to compound:

inhibition (Saccharomyces cerevisiae): Active
SMILES: C/C(C=O)=C\CC[C@H](C)[C@@H]1CC[C@@H](C)c2c(O)cc(C(=O)O)cc21

inhibition [1]: Active
SMILES: CC(C)=CCC[C@H](C)[C@@H]1CC[C@@H](C)c2c1cc(C(=O)O)c(O)c2O

IC50 [3]: 1260 µM
SMILES: C[C@@H](CO)CCC[C@H](C)[C@@H]1CC[C@@H](C)c2c1cc(C(=O)O)c(O)c2O

IC50 [3]: 6.27 µM
SMILES: C[C@H](CCC[C@H](C)[C@@H]1CC[C@@H](C)c2c(O)cc(C(=O)O)cc21)COC(=O)/C=C/c1ccccc1

inhibition (Saccharomyces cerevisiae): Active
SMILES: C/C(=C\CC[C@H](C)[C@@H]1CC[C@@H](C)c2c(O)cc(C(=O)O)cc21)CO

inhibition [1]: Active
SMILES: CC(C)=CCC(=O)OC[C@H](C)CCC[C@H](C)[C@@H]1CC[C@@H](C)c2c(O)cc(C(=O)O)cc21

IC50 [3]: 7.67 µM
SMILES: CCCC(=O)OC[C@H](C)CCC[C@H](C)[C@@H]1CC[C@@H](C)c2c1cc(C(=O)O)c(O)c2O

inhibition [1]: Active
SMILES: C[C@H](CCC[C@H](C)[C@@H]1CC[C@@H](C)c2c(O)cc(C(=O)O)cc21)COC(=O)CCc1ccccc1

inhibition (Saccharomyces cerevisiae): Active
SMILES: C[C@@H](CO)CCC[C@H](C)[C@@H]1CC[C@@H](C)c2c(O)cc(C(=O)O)cc21
